Test results reported in ChEMBL document CHEMBL1125822, “Quantitative structure-activity relationships of antitumor guanidinothiazolecarboxamides with survival enhancement for therapy in the 3LL Lewis lung carcinoma model” (1991).

Each compound was assayed on Lewis lung carcinoma cell line (assay: Compound injected intraperitoneally for 8 days and was tested for mean of increased life span in female BDF mice injected intravenously with 3LL Lewis Lung adenocarcinoma into lateral tail vein before 2 days).
Assay type: functional, Mus musculus
How it was run: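 Female BDF1 mice (18–20 g) given 6×10^5 log-phase 3LL cells in 0.2 mL RPMI 1640 by lateral tail vein. Drug suspended in DMSO/saline buffered to pH 7.4, dosed ip once daily on days 2–9 (8 treatments); screening dose 50 mg/kg. Mice monitored daily for survival; ILS (%) = (MST treated/MST vehicle control ×100) − 100; significance by Armitage trend test.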
In the case of `COc1cc2nc(NC(=O)c3csc(N=C(N)N)n3)sc2cc1Cl`, the ILS is reported as 21. For `CSc1ccc2sc(NC(=O)c3csc(N=C(N)N)n3)nc2c1.Cl`, the ILS was 1. In the case of `CCc1ccc2nc(NC(=O)c3csc(N=C(N)N)n3)sc2c1.Cl`, the ILS is reported as 33. `CCOc1ccc(F)c2sc(NC(=O)c3csc(N=C(N)N)n3)nc12` showed an ILS of 53. With `CCOc1ccc(Cl)c2sc(NC(=O)c3csc(N=C(N)N)n3)nc12` the ILS was 75. Work on `COc1ccc2nc(NC(=O)c3csc(N=C(N)N)n3)sc2c1` yielded an ILS of 7.5. Work on `CCc1cc(C#N)cc2sc(NC(=O)c3csc(N=C(N)N)n3)nc12.Cl` yielded an ILS of 38. In the case of `N=C(N)Nc1nc(C(=O)Nc2nc3ccc(C(N)=O)cc3s2)cs1`, the ILS is reported as 1. In the case of `CCCCOc1ccc2sc(NC(=O)c3csc(N=C(N)N)n3)nc2c1.Cl`, the ILS is reported as 34.5. Compound `N=C(N)Nc1nc(C(=O)Nc2nc3cc(F)c(F)cc3s2)cs1` has an ILS of 62. `COc1cccc2sc(NC(=O)c3csc(N=C(N)N)n3)nc12.Cl` showed an ILS of 45. `N=C(N)Nc1nc(C(=O)Nc2nc3cc(F)c(O)cc3s2)cs1` gave an ILS of 23. `N=C(N)Nc1nc(C(=O)Nc2nc3cc(Cl)c(Cl)cc3s2)cs1` was tested, and the ILS was 71. Compound `COc1ccc2sc(NC(=O)c3csc(N=C(N)N)n3)nc2c1C` has an ILS of 57. For `Cl.N=C(N)Nc1nc(C(=O)Nc2nc3cc([N+](=O)[O-])ccc3s2)cs1`, the ILS was 57. With `CCOc1ccc2nc(NC(=O)c3csc(N=C(N)N)n3)sc2c1` the ILS was 6. `Cl.N=C(N)Nc1nc(C(=O)Nc2nc3c(O)cccc3s2)cs1` showed an ILS of 14. `Cl.N=C(N)Nc1nc(C(=O)Nc2nc3cc(O)ccc3s2)cs1` showed an ILS of 10. In the case of `N=C(N)Nc1nc(C(=O)Nc2nc3cccc(C(F)(F)F)c3s2)cs1`, the ILS is reported as 35. In the case of `CCCc1ccc2nc(NC(=O)c3csc(N=C(N)N)n3)sc2c1.Cl`, the ILS is reported as 21.5. Work on `Cl.N=C(N)Nc1nc(C(=O)Nc2nc3ccc([N+](=O)[O-])cc3s2)cs1` yielded an ILS of 51.7. With `N=C(N)Nc1nc(C(=O)Nc2nc3c(F)cccc3s2)cs1` the ILS was 38. `CCCCCS(=O)(=O)c1ccc2nc(NC(=O)c3csc(N=C(N)N)n3)sc2c1` showed an ILS of 30. With `N=C(N)Nc1nc(C(=O)Nc2nc3cc(Cl)c(F)cc3s2)cs1` the ILS was 41. `Cc1cc(Cl)cc2sc(NC(=O)c3csc(N=C(N)N)n3)nc12` showed an ILS of 15. `Cl.N=C(N)Nc1nc(C(=O)Nc2nc3cccc(-c4ccccc4)c3s2)cs1` showed an ILS of 49. In the case of `CSc1cccc2sc(NC(=O)c3csc(N=C(N)N)n3)nc12.Cl`, the ILS is reported as 9. `Cl.N=C(N)Nc1nc(C(=O)Nc2nc3ccccc3s2)cs1` was tested, and the ILS was 15. Work on `CC(C)(C)c1ccc2nc(NC(=O)c3csc(N=C(N)N)n3)sc2c1.Cl` yielded an ILS of 61. `Cc1c(F)ccc2sc(NC(=O)c3csc(N=C(N)N)n3)nc12.Cl` showed an ILS of 62. `N=C(N)Nc1nc(C(=O)Nc2nc3cc(F)ccc3s2)cs1` was tested, and the ILS was 67.6. `Cl.N=C(N)Nc1nc(C(=O)Nc2nc3cc(-c4ccccc4)ccc3s2)cs1` gave an ILS of 18. With `Cc1cc(F)cc2sc(NC(=O)c3csc(N=C(N)N)n3)nc12.Cl` the ILS was 29. Work on `Cc1ccc2nc(NC(=O)c3csc(N=C(N)N)n3)sc2c1` yielded an ILS of 37.3. In the case of `Cc1cc(C)c2nc(NC(=O)c3csc(N=C(N)N)n3)sc2c1`, the ILS is reported as 64. `N=C(N)Nc1nc(C(=O)Nc2nc3c([N+](=O)[O-])cccc3s2)cs1` showed an ILS of 30. Work on `CC(C)Oc1ccc2sc(NC(=O)c3csc(N=C(N)N)n3)nc2c1.Cl` yielded an ILS of 23. `Cl.N#Cc1ccc2nc(NC(=O)c3csc(NC(=N)N)n3)sc2c1` showed an ILS of 53. Work on `N=C(N)Nc1nc(C(=O)Nc2nc3cc(Cl)c(C(N)=O)cc3s2)cs1` yielded an ILS of 42. For `Cc1cc(C(F)(F)F)cc2sc(NC(=O)c3csc(N=C(N)N)n3)nc12`, the ILS was 19. With `CCCCOc1ccc2nc(NC(=O)c3csc(N=C(N)N)n3)sc2c1.Cl` the ILS was 59. For `Cl.N=C(N)Nc1nc(C(=O)Nc2nc3ccc(Cl)cc3s2)cs1`, the ILS was 58. `Cl.N=C(N)Nc1nc(C(=O)Nc2nc3ccc(S(N)(=O)=O)cc3s2)cs1` showed an ILS of 1. `Cl.N=C(N)Nc1nc(C(=O)Nc2nc3cc(F)cc(F)c3s2)cs1` gave an ILS of 22. Compound `CSc1ccc2nc(NC(=O)c3csc(N=C(N)N)n3)sc2c1` has an ILS of 25.5. `N=C(N)Nc1nc(C(=O)Nc2nc3cc(F)c(Cl)cc3s2)cs1` was tested, and the ILS was 75. Compound `N=C(N)Nc1nc(C(=O)Nc2nc3c(F)ccc(F)c3s2)cs1` has an ILS of 26. `N=C(N)Nc1nc(C(=O)Nc2nc3ccc(-c4ccccc4)cc3s2)cs1` gave an ILS of 67. `CS(=O)(=O)c1ccc2sc(NC(=O)c3csc(N=C(N)N)n3)nc2c1` was tested, and the ILS was 1. For `CC(C)c1ccc2nc(NC(=O)c3csc(N=C(N)N)n3)sc2c1`, the ILS was 38. For `COc1cc([N+](=O)[O-])cc2sc(NC(=O)c3csc(N=C(N)N)n3)nc12`, the ILS was 20. With `Cl.N=C(N)Nc1nc(C(=O)Nc2nc3ccc(Cl)c(C(F)(F)F)c3s2)cs1` the ILS was 69. Compound `COc1cc2nc(NC(=O)c3csc(N=C(N)N)n3)sc2cc1OC` has an ILS of 5. Compound `N=C(N)Nc1nc(C(=O)Nc2nc3ccc(F)cc3s2)cs1` has an ILS of 38.8. `COc1ccc(C(F)(F)F)c2sc(NC(=O)c3csc(N=C(N)N)n3)nc12` showed an ILS of 17. Compound `CC(C)c1cccc2sc(NC(=O)c3csc(N=C(N)N)n3)nc12.Cl` has an ILS of 24. With `Cc1c(Cl)ccc2sc(NC(=O)c3csc(N=C(N)N)n3)nc12.Cl` the ILS was 73. With `Cc1cccc2sc(NC(=O)c3csc(N=C(N)N)n3)nc12.Cl` the ILS was 44. Work on `CCOc1ccc2sc(NC(=O)c3csc(N=C(N)N)n3)nc2c1.Cl` yielded an ILS of 44. Compound `Cc1ccc(F)c2sc(NC(=O)c3csc(N=C(N)N)n3)nc12.Cl` has an ILS of 53. Compound `N=C(N)Nc1nc(C(=O)Nc2nc3c(Cl)cccc3s2)cs1` has an ILS of 18. `COc1ccc(Cl)c2sc(NC(=O)c3csc(N=C(N)N)n3)nc12` was tested, and the ILS was 69. `Cc1cc2nc(NC(=O)c3csc(N=C(N)N)n3)sc2cc1C.Cl` showed an ILS of 18.
